Tests used:
Monkey = test: Percentage of iron clearing efficiency was measured in monkey after administration at 150 umol/kg (n=4); format: functional
Method in brief: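 Cebus apella monkeys iron-overloaded with iv iron dextran to about 500 mg Fe/kg, at least 60 days before use. Single po dose of 150 µmol/kg as solution or suspension in 40% Cremophor RH-40/water. Stool and urine collected every 24 h, from 4 days before dosing to 5 days after. Iron measured by flame atomic absorption. ICE = (2-day post-dose iron minus mean 4-day baseline) / theoretical excretion × 100. Mean ± SEM.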

[1] = Lipophilicity (Log Papp) was measured at pH 7.4; Activity expressed as the log of the fraction in the octanol layer; format: physicochemical; details: octanol/aqueous phase
Method in brief: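 Shake-flask octanol/water distribution at pH 7.4 in 50 mM TRIS buffer, uncorrected for partial ionization. Quadruplicate samples shaken with 1-octanol overnight, layers left to settle 1-2 h before separation. Room temperature (22-24 °C), UV spectrometric read-out, value given as log of fraction in octanol layer.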

Row | Structure (SMILES) | Activity (Monkey) | log fraction in octanol layer [1]
1 | COc1cccc(C2=N[C@@](C)(C(=O)O)CS2)c1O | 22.5% | -1.12
2 | C[C@]1(C(=O)O)CSC(c2ccc(O)cc2O)=N1 [DEFERITRIN] | 13.4% | -1.05
3 | C[C@]1(C(=O)O)CSC(c2cccc(O)c2O)=N1 | 23.1% | -1.17
4 | O=C(O)[C@H]1CSC(c2cccc(O)c2O)=N1 | 5.8% | -1.67
5 | COc1ccc(C2=N[C@@](C)(C(=O)O)CS2)c(O)c1 | 24.4% | -0.7
6 | COc1cccc(C2=N[C@@H](C(=O)O)CS2)c1O | 15.5% | -1.52
7 | COc1ccc(C2=N[C@@H](C(=O)O)CS2)c(O)c1 | 16.2% | -0.89
8 | O=C(O)[C@H]1CSC(c2ccc(O)cc2O)=N1 | 4.2% | -1.33
